Data: ChEMBL document CHEMBL1148119, “Monoterpene hydroperoxides with trypanocidal activity from Chenopodium ambrosioides” (J Nat Prod, 2002)
Converted amounts (≈) assume the structure as drawn. The source made the active and inactive calls. The rule behind the calls is not given here.

What was measured:
Trypanosoma cruzi [1] = test: Trypanocidal activity against Trypanosoma cruzi Tulahuen epimastigotes up to 400 uM after 24 hrs; assay type: functional, organism-based
Outline: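 Tulahuen epimastigotes maintained in GIT medium with hemin (12.4 μM). Parasite suspension incubated 24 h with sample in EtOH plus autoclaved saline. Motility checked by microscopy (×100) and minimum lethal concentration (MLC) recorded. Duplicate assays; gentian violet positive control.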

Trypanosoma cruzi [2] = test: Antitrypanosomal activity against Trypanosoma cruzi trypomastigotes infected in human HeLa cells assessed as number of amastigotes per infected cell at 1 ug/mL after 4 days by HeLa cell-infection assay; assay type: functional
Outline: (§1)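 HeLa cells (5 × 10^3 cells/mL/well) grown on coverslips 2 days at 37 °C, 5% CO2, then infected with T. cruzi trypomastigotes (1.2 × 10^4 parasites/well). Compound in ethanol (10 µL) added right after infection. Day 4: fixed, Diff-Quik stained, mounted. >200 host cells in random fields scored for % infected cells (>1 amastigote) and mean amastigotes per infected cell. Mean ± SE.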

Trypanosoma cruzi [3] = test: Antitrypanosomal activity against Trypanosoma cruzi trypomastigotes infected in human HeLa cells assessed as inhibition of amastigotes proliferation at 1 ug/mL after 4 days by HeLa cell-infection assay; assay type: functional, organism-based; outline: as §1
Trypanosoma cruzi [4] = test: Trypanocidal activity against Trypanosoma cruzi Tulahuen epimastigotes assessed as minimal lethal concentration after 24 hrs; assay type: functional
Outline: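 Tulahuen epimastigotes kept in GIT medium with hemin (12.4 µM). Parasites in medium (10 µL) incubated with sample in EtOH (5 µL) plus autoclaved saline (185 µL) for 24 h. Motility checked by microscopy (×100). MLC taken as minimum lethal concentration. Duplicates; gentian violet positive control.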

Trypanosoma cruzi [5] = test: Antitrypanosomal activity against Trypanosoma cruzi trypomastigotes infected in human HeLa cells assessed as infection rate at 1 ug/mL after 4 days by HeLa cell-infection assay; assay type: functional; outline: as §1
Trypanosoma cruzi [6] = test: Antitrypanosomal activity against Trypanosoma cruzi trypomastigotes infected in human HeLa cells assessed as inhibition of infection at 1 ug/mL after 4 days by HeLa cell-infection assay; assay type: functional; design: scale not given: the % may be the effect or the level left; outline: as §1
HeLa = test: Cytotoxicity against human HeLa cells at 10 ug/mL; assay type: cell-based

## C=C(C)[C@H]1CCC(=C)[C@@H](O)C1
Trypanosoma cruzi [1]
  Activity: inactive

## C=C(C)[C@H]1CCC(=C)[C@H](OO)C1
Trypanosoma cruzi [2]
  Activity: 18.6
Trypanosoma cruzi [3]
  Activity: inactive
Trypanosoma cruzi [4]
  MLC: 1.6 µM (≈ 0.269 µg/mL)
Trypanosoma cruzi [5]
  Activity: 4.4%
Trypanosoma cruzi [6]
  Activity: 63%
HeLa
  Activity: Toxic

## C=C(C)[C@@H]1C=C[C@](C)(OO)CC1
Trypanosoma cruzi [2]
  Activity: 19.1
Trypanosoma cruzi [3]
  Activity: inactive
Trypanosoma cruzi [4]
  MLC: 3.1 µM (≈ 0.522 µg/mL)
Trypanosoma cruzi [5]
  Activity: 1.5%
Trypanosoma cruzi [6]
  Activity: 88%
HeLa
  Activity: Toxic

## Oc1ncnc2[nH]ncc12 [ALLOPURINOL]
Trypanosoma cruzi [2]
  Activity: 10.9
Trypanosoma cruzi [3]
  Activity: inactive
Trypanosoma cruzi [5]
  Activity: 7%

## C=C(C)[C@H]1CCC(=C)[C@H](O)C1
Trypanosoma cruzi [1]
  Activity: inactive

## C=C(C)[C@H]1CCC(=C)[C@@H](OO)C1
Trypanosoma cruzi [4]
  MLC: 1.2 µM (≈ 0.202 µg/mL)

## C=C(C)[C@@H]1C=C[C@](C)(O)CC1
Trypanosoma cruzi [1]
  Activity: inactive

## C=C(C)[C@@H]1C=C[C@@](C)(O)CC1
Trypanosoma cruzi [1]
  Activity: inactive

## CC(C)C12C=CC(C)(CC1)OO2 (stereo unspecified) [ASCARIDOLE]
Trypanosoma cruzi [2]
  Activity: 22.8
Trypanosoma cruzi [3]
  Activity: inactive
Trypanosoma cruzi [4]
  MLC: 23 µM (≈ 3.87 µg/mL)
Trypanosoma cruzi [5]
  Activity: 8.5%

## CN(C)c1ccc(C(=C2C=CC(=[N+](C)C)C=C2)c2ccc(N(C)C)cc2)cc1.[Cl-] [GENTIAN VIOLET]
Trypanosoma cruzi [4]
  MLC: 6.3 µM

## C=C(C)[C@@H]1C=C[C@@](C)(OO)CC1
Trypanosoma cruzi [2]
  Activity: 12
Trypanosoma cruzi [3]
  Activity: inactive
Trypanosoma cruzi [4]
  MLC: 0.8 µM (≈ 0.135 µg/mL)
Trypanosoma cruzi [5]
  Activity: 0.13%
Trypanosoma cruzi [6]
  Activity: Active
HeLa
  Activity: Toxic
